Test results published in ChEMBL document CHEMBL3259723, “Membrane active vancomycin analogues: a strategy to combat bacterial resistance” (J Med Chem, 2014).
The source made the active and inactive calls. The rule behind the calls is not given here.

Legend:
Enterococcus faecium [1] = test: Antibacterial activity against vancomycin-resistant VanA phenotype of Enterococcus faecium ATCC 51559 assessed as leakage of intracellular potassium ion at 10 uM measured for 10 mins by PBFI-AM dye-based spectrofluorometric analysis; assay type: functional, organism-based
Method in brief: (§1)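 Mid-log (6 h) cells washed twice and resuspended in 10 mM HEPES pH 7.2 with 0.5% glucose. Signal stabilized 60 s at RT, then 1 μM PBFI-AM added and a 2 min baseline recorded before compound.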

Staphylococcus aureus [2] = test: Antibacterial activity against methicillin-resistant Staphylococcus aureus ATCC 33591 assessed as growth inhibition by broth microdilution method; assay type: functional
Method in brief: (§2)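 Broth microdilution per CLSI; compounds serially diluted in sterile water, added to bacteria at 10^5 CFU/mL (diluted from 6 h cultures). Incubated at 37 °C, OD600 read. Triplicate wells, experiment done at least twice. Mean OD plotted against concentration and fitted sigmoidally; MIC taken where OD matches the no-bacteria control.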

Staphylococcus aureus [3] = test: Antibacterial activity against methicillin-sensitive Staphylococcus aureus MTCC 737 assessed as growth inhibition by broth microdilution method; assay type: functional
Method in brief: (§3)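 Broth microdilution per CLSI; compounds serially diluted in autoclaved water. Bacteria grown 6 h in suitable media, diluted to 10⁵ CFU/mL; compound added to bacterial suspension, incubated at 37 °C, OD600 read. Triplicate wells, experiment done at least twice; mean OD versus concentration sigmoidally fitted, MIC taken where OD equals no-bacteria control.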

Enterococcus faecium [4] = test: Antibacterial activity against vancomycin-sensitive Enterococcus faecium ATCC 19634 assessed as growth inhibition by broth microdilution method; assay type: functional; method in brief: as §3
Enterococcus faecium [5] = test: Antibacterial activity against vancomycin-resistant VanA phenotype of Enterococcus faecium ATCC 51559 assessed as growth inhibition by broth microdilution method; assay type: functional; method in brief: as §2
Enterococcus faecium [6] = test: Antibacterial activity against vancomycin-resistant VanA phenotype of Enterococcus faecium ATCC 51559 assessed as induction of membrane depolarization measured at < 3 mins by DiSC3(5) dye-based spectrofluorometric analysis; assay type: functional, organism-based
Method in brief: (§4)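 Membrane potential assay with DiSC3(5): dye added to cells until maximal uptake, seen as a fluorescence minimum (about 10 min). Compounds then added and depolarization followed as the fluorescence increase over a further 10 min.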

Staphylococcus aureus [7] = test: Antibacterial activity against methicillin-resistant Staphylococcus aureus ATCC 33591 assessed as induction of cytoplasmic membrane permeabilization measured within 5 mins by propidium iodide uptake assay; assay type: functional, organism-based
Method in brief: (§5)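 Mid-log (6 h) cells harvested at 4 °C, washed and resuspended in PBS pH 7.2. Compound added to cells with 10 μM propidium iodide. Fluorescence (ex 535/em 617 nm) monitored 10 min at RT; the rise in PI fluorescence taken as inner membrane permeabilization.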

Staphylococcus aureus [8] = test: Antibacterial activity against methicillin-resistant Staphylococcus aureus ATCC 33591 assessed as induction of membrane depolarization measured at < 3 mins by DiSC3(5) dye-based spectrofluorometric analysis; assay type: functional, organism-based; method in brief: as §4
Enterococcus faecium [9] = test: Antibacterial activity against vancomycin-resistant VanA phenotype of Enterococcus faecium ATCC 51559 assessed as induction of cytoplasmic membrane permeabilization at 10 uM measured for 10 mins by propidium iodide uptake assay; assay type: functional, organism-based; method in brief: as §5
Staphylococcus aureus [10] = test: Antibacterial activity against vancomycin-intermediate-resistant Staphylococcus aureus assessed as growth inhibition by broth microdilution method; assay type: functional; method in brief: as §2
Staphylococcus aureus [11] = test: Antibacterial activity against methicillin-resistant Staphylococcus aureus ATCC 33591 assessed as leakage of intracellular potassium ion at 10 uM measured for 10 mins by PBFI-AM dye-based spectrofluorometric analysis relative to control; assay type: functional; method in brief: as §1
Staphylococcus aureus [12] = test: Antibacterial activity against methicillin-resistant Staphylococcus aureus ATCC 33591 assessed as induction of membrane depolarization at 10 uM measured for 10 mins by DiSC3(5) dye-based spectrofluorometric analysis; assay type: functional, organism-based; method in brief: as §4
Staphylococcus aureus [13] = test: Antibacterial activity against methicillin-resistant Staphylococcus aureus ATCC 33591 assessed as induction of cytoplasmic membrane permeabilization at 10 uM measured for 10 mins by propidium iodide uptake assay; assay type: functional, organism-based; method in brief: as §5
Enterococcus faecium [14] = test: Antibacterial activity against vancomycin-resistant VanA phenotype of Enterococcus faecium ATCC 51559 assessed as induction of membrane depolarization at 10 uM measured for 10 mins by DiSC3(5) dye-based spectrofluorometric analysis; assay type: functional, organism-based; method in brief: as §4
Staphylococcus aureus [15] = test: Antibacterial activity against methicillin-resistant Staphylococcus aureus ATCC 33591 infected in CD-1 mouse neutropenic thigh infection model assessed as reduction of bacterial burden in thigh at 12 mg/kg, iv bid administered as 12 hrs interval measured after 24 hrs; assay type: functional, organism-based; set-up: dose 12 mg/kg
Method in brief: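 Neutropenic mouse thigh model: about 50 μL MRSA inoculum injected into the thigh. About 1 h later, iv treatment twice at 12 h intervals with saline, vancomycin or compound at 12 mg/kg. At 24 h, thigh homogenate dilutions plated and incubated overnight at 37 °C; titer expressed as log10 CFU/g thigh.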

Staphylococcus aureus [16] = test: Bactericidal activity against methicillin-resistant Staphylococcus aureus ATCC 33591 infected in 90% human whole blood at 3.6 uM after 3 hrs; assay type: functional, organism-based
Method in brief: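 MRSA (30 μL of 10^6 CFU/mL in 0.9% saline) mixed with compound at 3.6 μM and 270 μL fresh human whole blood. Incubated 3 h at 37 °C.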

Staphylococcus aureus [17] = test: Bacteriostatic activity against methicillin-resistant Staphylococcus aureus ATCC 33591 measured over 24 hrs; assay type: functional, organism-based
Method in brief: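 MRSA in yeast-dextrose broth, starting inoculum 1.6 × 10^8 CFU/mL. […] Samples taken at 0, 1, 2, 3, 6 and 24 h, diluted 10-fold serially in saline and plated on yeast-dextrose agar. Colonies counted after 24 h at 37 °C; log10 CFU/mL reported.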

Staphylococcus aureus [18] = test: Ratio of MIC for methicillin-resistant Staphylococcus aureus ATCC 33591 measured after 52 serial passages to MIC for methicillin-resistant Staphylococcus aureus ATCC 33591; assay type: functional
Method in brief: (§6)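 Serial passage: the MIC assay is run against MRSA, then cells from the one-half-MIC well of the previous assay are harvested and inoculated into fresh yeast-dextrose broth for the next MIC assay after 24 h incubation. Repeated for […] passages; MIC plotted against passage number and fold increase in MIC determined.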

Staphylococcus aureus [19] = test: Antibacterial activity against methicillin-resistant Staphylococcus aureus ATCC 33591 assessed as growth inhibition measured after 20 serial passages; assay type: functional, organism-based; method in brief: as §6

SMILES	Activity (Enterococcus faecium [1])	MIC (Staphylococcus aureus [2])	MIC (Staphylococcus aureus [3])	MIC (Enterococcus faecium [4])	MIC (Enterococcus faecium [5])	Activity (Enterococcus faecium [9])	MIC (Staphylococcus aureus [10])	Activity (Staphylococcus aureus [11])	Activity (Staphylococcus aureus [12])	Activity (Staphylococcus aureus [13])	Activity (Enterococcus faecium [14])	other results
CCCCCCCCCC[N+](C)(C)CCCNC(=O)[C@H]1NC(=O)[C@H]2NC(=O)[C@H](NC(=O)[C@@H]3NC(=O)[C@H](CC(N)=O)NC(=O)[C@H](NC(=O)[C@@H](CC(C)C)NC)[C@H](O)c4ccc(c(Cl)c4)Oc4cc3cc(c4O[C@@H]3O[C@H](CO)[C@@H](O)[C@H](O)[C@H]3O[C@H]3C[C@](C)(N)[C@H](O)[C@H](C)O3)Oc3ccc(cc3Cl)[C@H]2O)c2ccc(O)c(c2)-c2c(O)cc(O)cc21	Active	0.31 µM	0.31 µM	0.2 µM	3 µM	Active	0.3 µM	Active	–	–	–	Activity (Enterococcus faecium [6]): Dose-dependent effect; Activity (Staphylococcus aureus [7]): Dose-dependent effect; Activity (Staphylococcus aureus [8]): Dose-dependent effect
CN[C@H](CC(C)C)C(=O)N[C@H]1C(=O)N[C@@H](CC(N)=O)C(=O)N[C@H]2C(=O)N[C@H]3C(=O)N[C@H](C(=O)N[C@H](C(=O)NCCCN(C)C)c4cc(O)cc(O)c4-c4cc3ccc4O)[C@H](O)c3ccc(c(Cl)c3)Oc3cc2cc(c3O[C@@H]2O[C@H](CO)[C@@H](O)[C@H](O)[C@H]2O[C@H]2C[C@](C)(N)[C@H](O)[C@H](C)O2)Oc2ccc(cc2Cl)[C@H]1O	inactive	0.61 µM	0.62 µM	0.63 µM	> 100 µM	inactive	1.47 µM	–	inactive	inactive	inactive	–
CCCCCCCCCCNCCN[C@@]1(C)C[C@H](O[C@H]2[C@H](Oc3c4cc5cc3Oc3ccc(cc3Cl)[C@@H](O)[C@@H](NC(=O)[C@@H](CC(C)C)NC)C(=O)N[C@@H](CC(N)=O)C(=O)N[C@H]5C(=O)N[C@H]3C(=O)N[C@H](C(=O)N[C@H](C(=O)O)c5cc(O)c(CNCP(=O)(O)O)c(O)c5-c5cc3ccc5O)[C@H](O)c3ccc(c(Cl)c3)O4)O[C@H](CO)[C@@H](O)[C@@H]2O)O[C@@H](C)[C@H]1O [TELAVANCIN]	–	–	–	–	–	–	–	–	–	–	–	MIC90 (Staphylococcus aureus [2]): 0.3 µM; MIC90 (Staphylococcus aureus [3]): 0.3 µM; MIC90 (Enterococcus faecium [4]): 0.15 µM; MIC90 (Enterococcus faecium [5]): 4 µM
CN[C@H]1C(=O)N[C@@H]2Cc3ccc(cc3)Oc3cc4cc(c3O[C@@H]3O[C@H](C(=O)O)[C@@H](O)[C@H](O)[C@H]3NC(=O)CCCCCCCCC(C)C)Oc3ccc(cc3Cl)[C@@H](O)[C@@H]3NC(=O)[C@H](NC(=O)[C@@H]4NC(=O)[C@@H](NC2=O)c2cc(cc(O)c2Cl)Oc2cc1ccc2O)c1ccc(O)c(c1)-c1c(O[C@H]2O[C@H](CO)[C@@H](O)[C@H](O)[C@@H]2O)cc(O)cc1[C@@H](C(=O)NCCCN(C)C)NC3=O [DALBAVANCIN]	–	–	–	–	–	–	–	–	–	–	–	MIC90 (Staphylococcus aureus [2]): 0.04 µM; MIC90 (Staphylococcus aureus [3]): 0.04 µM; MIC90 (Enterococcus faecium [4]): 0.08 µM; MIC90 (Enterococcus faecium [5]): > 18 µM
CCCC[N+](C)(C)CCCNC(=O)[C@H]1NC(=O)[C@H]2NC(=O)[C@H](NC(=O)[C@@H]3NC(=O)[C@H](CC(N)=O)NC(=O)[C@H](NC(=O)[C@@H](CC(C)C)NC)[C@H](O)c4ccc(c(Cl)c4)Oc4cc3cc(c4O[C@@H]3O[C@H](CO)[C@@H](O)[C@H](O)[C@H]3O[C@H]3C[C@](C)(N)[C@H](O)[C@H](C)O3)Oc3ccc(cc3Cl)[C@H]2O)c2ccc(O)c(c2)-c2c(O)cc(O)cc21	inactive	0.6 µM	0.37 µM	0.31 µM	> 100 µM	inactive	1.14 µM	–	inactive	inactive	inactive	–
CN[C@H](CC(C)C)C(=O)N[C@H]1C(=O)N[C@@H](CC(N)=O)C(=O)N[C@H]2C(=O)N[C@H]3C(=O)N[C@H](C(=O)N[C@H](C(=O)O)c4cc(O)cc(O)c4-c4cc3ccc4O)[C@H](O)c3ccc(c(Cl)c3)Oc3cc2cc(c3O[C@@H]2O[C@H](CO)[C@@H](O)[C@H](O)[C@H]2O[C@H]2C[C@](C)(N)[C@H](O)[C@H](C)O2)Oc2ccc(cc2Cl)[C@H]1O [VANCOMYCIN]	–	0.63 µM	0.63 µM	0.6 µM	750 µM	inactive	13 µM	100%	inactive	inactive	inactive	Activity (Staphylococcus aureus [15]): Active; Activity (Staphylococcus aureus [16]): Active; Activity (Staphylococcus aureus [17]): Dose-dependent effect; Ratio (Staphylococcus aureus [18]): >20; Activity (Staphylococcus aureus [19]): Active
CCCCCCCCCCCCCC[N+](C)(C)CCCNC(C)=O	inactive	–	–	–	–	inactive	–	–	–	–	inactive	–
CC[N+](C)(C)CCCNC(=O)[C@H]1NC(=O)[C@H]2NC(=O)[C@H](NC(=O)[C@@H]3NC(=O)[C@H](CC(N)=O)NC(=O)[C@H](NC(=O)[C@@H](CC(C)C)NC)[C@H](O)c4ccc(c(Cl)c4)Oc4cc3cc(c4O[C@@H]3O[C@H](CO)[C@@H](O)[C@H](O)[C@H]3O[C@H]3C[C@](C)(N)[C@H](O)[C@H](C)O3)Oc3ccc(cc3Cl)[C@H]2O)c2ccc(O)c(c2)-c2c(O)cc(O)cc21	inactive	2.42 µM	0.39 µM	0.45 µM	> 100 µM	inactive	1.3 µM	–	inactive	inactive	inactive	–
CCCCCCCCCCCCCCNCCCNC(=O)[C@H]1NC(=O)[C@H]2NC(=O)[C@H](NC(=O)[C@@H]3NC(=O)[C@H](CC(N)=O)NC(=O)[C@H](NC(=O)[C@@H](CC(C)C)NC)[C@H](O)c4ccc(c(Cl)c4)Oc4cc3cc(c4O[C@@H]3O[C@H](CO)[C@@H](O)[C@H](O)[C@H]3O[C@H]3C[C@](C)(N)[C@H](O)[C@H](C)O3)Oc3ccc(cc3Cl)[C@H]2O)c2ccc(O)c(c2)-c2c(O)cc(O)cc21	inactive	0.61 µM	0.55 µM	0.4 µM	5 µM	inactive	1 µM	–	–	–	inactive	–
CCCCCCCCCCCCCCCCCC[N+](C)(C)CCCNC(=O)[C@H]1NC(=O)[C@H]2NC(=O)[C@H](NC(=O)[C@@H]3NC(=O)[C@H](CC(N)=O)NC(=O)[C@H](NC(=O)[C@@H](CC(C)C)NC)[C@H](O)c4ccc(c(Cl)c4)Oc4cc3cc(c4O[C@@H]3O[C@H](CO)[C@@H](O)[C@H](O)[C@H]3O[C@H]3C[C@](C)(N)[C@H](O)[C@H](C)O3)Oc3ccc(cc3Cl)[C@H]2O)c2ccc(O)c(c2)-c2c(O)cc(O)cc21.O=C([O-])C(F)(F)F	Active	–	5.03 µM	–	1.9 µM	Active	0.92 µM	99%	–	–	–	Activity (Enterococcus faecium [6]): Dose-dependent effect; Activity (Staphylococcus aureus [7]): Dose-dependent effect; Activity (Staphylococcus aureus [8]): Dose-dependent effect
